Consider one compound from ChEMBL document CHEMBL4834477, “Synthesis and biological evaluation of novel purinyl quinazolinone derivatives as PI3Kδ-specific inhibitors for the treatment of hematologic malignancies” (Bioorg Med Chem, 2021).

The structures appear in SMILES notation.

The target in series [1] is PI3-kinase p110-alpha/p85-alpha (Homo sapiens, UniProt P42336). Put plainly: Inhibition of recombinant human full length N-terminal His-tagged p110alpha/p85alpha expressed in baculovirus expression system measured after 60 mins in presence of ATP by ATP-competitive binding assay. A digest of the protocol:
(§1)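 SelectScreen ATP-competitive assay using 10-point titration with 1 μM top final compound concentration. Kinase, substrate and ATP mixed in 30 mM HEPES buffer and reacted 60 min. IC50 taken as the mean of three independent experiments.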

Series [2] deals with PI3-kinase p110-delta/p85-alpha (Homo sapiens, UniProt O00329). The experiment in a line: Inhibition of recombinant human full length His-tagged p110delta/p85alpha expressed in baculovirus expression system measured after 60 mins in presence of ATP by ATP-competitive binding assay. A digest of the protocol: as §1
Chain of PI3-kinase p110-delta/p85-alpha (P27986 whole entry): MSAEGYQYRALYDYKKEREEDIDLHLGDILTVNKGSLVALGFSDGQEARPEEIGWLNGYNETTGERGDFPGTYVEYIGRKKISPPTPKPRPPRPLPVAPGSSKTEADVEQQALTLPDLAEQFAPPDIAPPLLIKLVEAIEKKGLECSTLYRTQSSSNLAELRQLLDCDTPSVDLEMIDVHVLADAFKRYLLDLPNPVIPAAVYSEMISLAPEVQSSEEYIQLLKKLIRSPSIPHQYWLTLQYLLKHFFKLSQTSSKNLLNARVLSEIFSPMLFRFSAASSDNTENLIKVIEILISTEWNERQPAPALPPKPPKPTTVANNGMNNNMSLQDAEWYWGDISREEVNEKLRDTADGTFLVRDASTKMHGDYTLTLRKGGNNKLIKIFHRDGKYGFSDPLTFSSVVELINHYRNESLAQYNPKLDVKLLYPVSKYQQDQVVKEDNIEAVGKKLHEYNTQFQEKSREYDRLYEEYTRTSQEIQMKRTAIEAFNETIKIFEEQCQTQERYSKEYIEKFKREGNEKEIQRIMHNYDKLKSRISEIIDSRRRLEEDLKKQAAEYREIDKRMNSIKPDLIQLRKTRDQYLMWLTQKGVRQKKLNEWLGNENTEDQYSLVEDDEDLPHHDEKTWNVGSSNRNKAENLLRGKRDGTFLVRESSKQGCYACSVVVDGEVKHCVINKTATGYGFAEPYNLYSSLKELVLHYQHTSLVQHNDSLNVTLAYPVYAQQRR
Chain of PI3-kinase p110-delta/p85-alpha (O00329 whole entry): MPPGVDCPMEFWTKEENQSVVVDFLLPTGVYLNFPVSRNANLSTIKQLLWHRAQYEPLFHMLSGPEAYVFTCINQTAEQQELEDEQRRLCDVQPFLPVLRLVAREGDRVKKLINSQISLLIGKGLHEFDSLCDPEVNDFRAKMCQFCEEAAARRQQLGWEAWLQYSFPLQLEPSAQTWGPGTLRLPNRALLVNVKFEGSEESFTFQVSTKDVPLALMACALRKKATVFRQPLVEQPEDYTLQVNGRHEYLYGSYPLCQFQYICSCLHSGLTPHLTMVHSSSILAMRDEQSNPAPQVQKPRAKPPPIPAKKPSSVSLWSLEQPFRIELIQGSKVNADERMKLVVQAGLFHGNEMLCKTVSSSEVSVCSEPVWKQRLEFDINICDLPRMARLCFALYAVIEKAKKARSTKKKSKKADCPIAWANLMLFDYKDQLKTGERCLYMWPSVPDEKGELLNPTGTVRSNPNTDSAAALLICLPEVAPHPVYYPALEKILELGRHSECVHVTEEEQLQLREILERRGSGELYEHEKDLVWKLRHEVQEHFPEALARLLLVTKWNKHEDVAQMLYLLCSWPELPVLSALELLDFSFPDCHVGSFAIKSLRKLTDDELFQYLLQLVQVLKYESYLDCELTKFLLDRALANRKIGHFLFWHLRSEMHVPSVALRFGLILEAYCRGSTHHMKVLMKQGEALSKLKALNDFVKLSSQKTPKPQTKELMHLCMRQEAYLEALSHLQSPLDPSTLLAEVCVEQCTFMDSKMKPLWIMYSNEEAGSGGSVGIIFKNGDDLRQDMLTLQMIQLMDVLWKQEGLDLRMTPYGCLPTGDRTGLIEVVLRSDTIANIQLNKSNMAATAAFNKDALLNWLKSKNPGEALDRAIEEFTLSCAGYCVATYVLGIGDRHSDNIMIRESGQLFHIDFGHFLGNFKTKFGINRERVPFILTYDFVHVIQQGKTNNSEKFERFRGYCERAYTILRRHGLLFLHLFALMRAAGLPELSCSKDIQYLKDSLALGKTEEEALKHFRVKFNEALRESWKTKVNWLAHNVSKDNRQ
Series [3] can be described thus: AUC (last) in Sprague-Dawley rat at 1 mg/kg, po measured for 24 hrs by LC-MS/MS analysis. More on the design: route oral, dose 1 mg/kg, time 24 hrs. The conditions noted are these: in vivo. In kind it is ADME, organism-based. A digest of the protocol: (§2)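 Sprague-Dawley rats dosed orally at 1 or 3 mg/kg, three animals per group. Blood sampled at 0.25, 0.5, 1, 2, 4, 8 and 24 h post-dose. Plasma separated by centrifugation, extracted and quantified by LC-MS/MS. PK parameters (Cmax, AUClast, Tmax, t1/2) derived by non-compartmental software.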

The nature of series [4]: Half life in Sprague-Dawley rat at 1 mg/kg, po measured for 24 hrs by LC-MS/MS analysis. In kind it is ADME, organism-based. The conditions noted are these: in vivo. A digest of the protocol: as §2

Chain of PI3-kinase p110-alpha/p85-alpha (P27986 whole entry): as the sequence (P27986 whole entry) above
Chain of PI3-kinase p110-alpha/p85-alpha (P42336 whole entry): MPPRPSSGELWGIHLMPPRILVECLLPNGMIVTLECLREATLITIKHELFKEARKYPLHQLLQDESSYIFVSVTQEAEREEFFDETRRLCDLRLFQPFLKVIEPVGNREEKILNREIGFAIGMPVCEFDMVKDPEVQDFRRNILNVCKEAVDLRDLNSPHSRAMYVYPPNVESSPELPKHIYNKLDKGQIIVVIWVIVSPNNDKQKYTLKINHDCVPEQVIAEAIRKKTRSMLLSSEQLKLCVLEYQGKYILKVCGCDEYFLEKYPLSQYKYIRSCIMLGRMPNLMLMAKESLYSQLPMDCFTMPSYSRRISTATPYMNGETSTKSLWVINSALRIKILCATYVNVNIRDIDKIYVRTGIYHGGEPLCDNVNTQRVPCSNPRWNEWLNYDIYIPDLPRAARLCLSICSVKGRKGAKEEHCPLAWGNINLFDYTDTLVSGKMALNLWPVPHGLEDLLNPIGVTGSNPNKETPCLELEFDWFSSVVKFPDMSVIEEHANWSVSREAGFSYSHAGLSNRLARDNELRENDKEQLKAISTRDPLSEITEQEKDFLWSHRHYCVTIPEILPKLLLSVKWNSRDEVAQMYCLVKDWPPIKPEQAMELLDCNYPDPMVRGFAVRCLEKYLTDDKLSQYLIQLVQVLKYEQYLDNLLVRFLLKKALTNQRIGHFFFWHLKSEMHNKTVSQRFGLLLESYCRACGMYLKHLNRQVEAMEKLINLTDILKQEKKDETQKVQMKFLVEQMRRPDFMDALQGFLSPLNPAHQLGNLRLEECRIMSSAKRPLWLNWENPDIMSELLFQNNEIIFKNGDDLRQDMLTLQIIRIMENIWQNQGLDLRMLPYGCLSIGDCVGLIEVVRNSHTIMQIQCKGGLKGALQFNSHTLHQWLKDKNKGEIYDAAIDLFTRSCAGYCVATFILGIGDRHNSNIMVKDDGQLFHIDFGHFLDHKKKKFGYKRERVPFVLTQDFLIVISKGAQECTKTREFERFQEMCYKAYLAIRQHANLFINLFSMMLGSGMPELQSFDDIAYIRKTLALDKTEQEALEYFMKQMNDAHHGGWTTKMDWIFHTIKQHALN

A word on the IC50: it is the concentration that gives 50% inhibition. One may read the AUC(0-t) as the area under the concentration-time curve up to a stated or last time point. High values mean high exposure, low ones low exposure. A word on the half-life: it is the time in which the quantity being followed falls by half. Turning to `O=c1c2c(F)cccc2nc([C@@H](Nc2ncnc3nc[nH]c23)C2CC2)n1-c1ccccc1`, the IC50 is 222 nM in series [1] and 0.39 nM in series [2]. Moreover, the AUC(0-t) at 24 h in series [3] is 81 ng·h/mL. The compound also showed a half-life in series [4] of 10.2 h.
